Key:
[1] = Antiproliferative activity against human PC3 cells at 10 uM after 72 hrs by Alamar Blue assay relative to control; conditions: PC-3, 72 h
[2] = Antiproliferative activity against human PC3 cells after 72 hrs by Alamar Blue assay; conditions: PC-3, 72 h
[3] = Cell cycle arrest in human PC3 cells assessed as accumulation at S phase at 0.3 uM after 24 hrs by propidium iodide staining-based flow cytometric method (reference value: 15.8 +/- 0.3%); format: functional; conditions: PC-3
Outline: (§1)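 PC3 cells exposed 24 h to 0 (DMSO only), 0.1, 0.3 or 1 μM. Cells collected, washed in ice-cold PBS, fixed in 70% EtOH at −20 °C for 16 h. Stained 20 min at room temperature with 0.1% Triton X-100, 0.2 mg RNaseA and 2 μL PI (1 mg/mL) in 1 mL, then flow cytometry. Phase distribution fitted by ModFit.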

[4] = Cell cycle arrest in human PC3 cells assessed as accumulation at G0/G1 phase at 1 uM after 24 hrs by propidium iodide staining-based flow cytometric method (reference value: 75.3 +/- 1.8%); format: functional; conditions: PC-3
Outline: as §1

[5] = Cell cycle arrest in human PC3 cells assessed as accumulation at S phase at 1 uM after 24 hrs by propidium iodide staining-based flow cytometric method (reference value: 15.8 +/- 0.3%); format: functional; conditions: PC-3
Outline: as §1

[6] = Cell cycle arrest in human PC3 cells assessed as accumulation at G2/M phase at 0.3 uM after 24 hrs by propidium iodide staining-based flow cytometric method (reference value: 8.9 +/- 1.5%); format: functional; conditions: PC-3
Outline: as §1

[7] = tested on: PC-3; experiment: Induction of apoptosis in human PC3 cells assessed as increase in cell area after 72 hrs by Hoechst 33342/mitotracker deep red/cellmask plasma membrane probe-based fluorescence microscopy; format: functional
Outline: (§2)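 PC3 cells seeded at 2000/well onto compound, grown 72 h at 37 °C, 5% CO2. Stained 30 min at 37 °C with Hoechst 33342 (1/1000), 1 μM MitoTracker Deep Red and CellMask plasma membrane (1/1000), then PBS wash. Automated wide-field imaging at 20×, 25 fields/well. Nuclei segmented by Hoechst, cytoplasm by CellMask, border cells excluded. Results normalized to DMSO; at least two experiments.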

[8] = tested on: PC-3; experiment: Induction of apoptosis in human PC3 cells assessed as increase in nuclear intensity after 72 hrs by Hoechst 33342/mitotracker deep red/cellmask plasma membrane probe-based fluorescence microscopy; format: functional, cell-based
Outline: as §2

[9] = Cell cycle arrest in human PC3 cells assessed as accumulation at G0/G1 phase at 0.1 uM after 24 hrs by propidium iodide staining-based flow cytometric method (reference value: 75.3 +/- 1.8%); format: functional; conditions: PC-3
Outline: as §1

[10] = tested on: PC-3; experiment: Induction of apoptosis in human PC3 cells assessed as increase in cell size after 72 hrs by Hoechst 33342/mitotracker deep red/cellmask plasma membrane probe-based fluorescence microscopy; format: functional
Outline: as §2

[11] = Cell cycle arrest in human PC3 cells assessed as accumulation at G2/M phase at 0.1 uM after 24 hrs by propidium iodide staining-based flow cytometric method (reference value: 8.9 +/- 1.5%); format: functional; conditions: PC-3
Outline: as §1

[12] = Cell cycle arrest in human PC3 cells assessed as accumulation at S phase at 0.1 uM after 24 hrs by propidium iodide staining-based flow cytometric method (reference value: 15.8 +/- 0.3%); format: functional; conditions: PC-3
Outline: as §1

[13] = tested on: PC-3; experiment: Induction of apoptosis in human PC3 cells assessed as appearance of aggregated mitochondrial texture after 72 hrs by Hoechst 33342/mitotracker deep red/cellmask plasma membrane probe-based fluorescence microscopy; format: functional, cell-based
Outline: as §2

[14] = tested on: PC-3; experiment: Induction of apoptosis in human PC3 cells assessed as increase in mitochondrial area after 72 hrs by Hoechst 33342/mitotracker deep red/cellmask plasma membrane probe-based fluorescence microscopy; format: functional, cell-based
Outline: as §2

[15] = Cell cycle arrest in human PC3 cells assessed as accumulation at G2/M phase at 1 uM after 24 hrs by propidium iodide staining-based flow cytometric method (reference value: 8.9 +/- 1.5%); format: functional; conditions: PC-3
Outline: as §1

[16] = tested on: PC-3; experiment: Induction of apoptosis in human PC3 cells assessed as appearance of rounded cells after 72 hrs by Hoechst 33342/mitotracker deep red/cellmask plasma membrane probe-based fluorescence microscopy; format: functional, cell-based
Outline: as §2

[17] = tested on: PC-3; experiment: Induction of apoptosis in human PC3 cells assessed as increase in mitochondrial intensity after 72 hrs by Hoechst 33342/mitotracker deep red/cellmask plasma membrane probe-based fluorescence microscopy; format: functional, cell-based
Outline: as §2

[18] = Cell cycle arrest in human PC3 cells assessed as accumulation at G0/G1 phase at 0.3 uM after 24 hrs by propidium iodide staining-based flow cytometric method (reference value: 75.3 +/- 1.8%); format: functional; conditions: PC-3
Outline: as §1

[19] = tested on: PC-3; experiment: Induction of apoptosis in human PC3 cells assessed as chromatin condensation after 72 hrs by Hoechst 33342/mitotracker deep red/cellmask plasma membrane probe-based fluorescence microscopy; format: functional, cell-based
Outline: as §2

C[C@H](Cc1ccc2c(c1)OCO2)[C@H](C)Cc1ccc2c(c1)OCO2 showed an inhibition at 10 µM [1] of 27%.
COc1cc([C@@H]2c3cc4c(cc3C[C@H]3COC(=O)[C@@H]32)OCO4)cc(OC)c1OC [DESOXYPODOPHYLLOTOXIN] showed an IC50 [2] of 18 nM.
COc1cc([C@@H]2O[C@H](c3ccc4c(c3)OCO4)[C@@H](C)[C@@H]2C)ccc1O gave an IC50 [2] of 5110 nM.
CC(=O)O[C@H]1C(=O)[C@@]2(C)[C@H]([C@H](OC(=O)c3ccccc3)[C@]3(O)C[C@H](OC(=O)[C@H](O)[C@@H](NC(=O)c4ccccc4)c4ccccc4)C(C)=C1C3(C)C)[C@]1(OC(C)=O)CO[C@@H]1C[C@@H]2O [PACLITAXEL] gave an IC50 [2] of 2 nM.
In the case of COc1cc([C@@H]2c3cc4c(c(OC)c3C[C@H]3COC(=O)[C@@H]32)OCO4)cc2c1OCO2, the IC50 [2] is reported as 47 nM.
Molecule COc1cc([C@@H]2c3cc4c(cc3C[C@@H](C)[C@@H]2C)OCO4)cc(OC)c1OC has an IC50 [2] of 823 nM.
Molecule COc1cc([C@@H]2c3cc4c(c(OC)c3C[C@H]3COC(=O)[C@@H]32)OCO4)cc(OC)c1OC has an IC50 [2] of 16 nM.
For COc1cc(C(c2ccc(O)c(OC)c2)[C@@H](C)[C@H](C)CO)ccc1O, the IC50 [2] was 6360 nM.
Molecule COc1cc(C(=O)O[C@@H](c2ccc3c(c2)OCO3)[C@H](C)C(C)=O)ccc1O has an Activity [3] of 32.2%, an Activity [4] of 61.1% and an Activity [5] of 35.1%. For the same molecule, the Activity [6] was 4.4%, the IC50 [2] was 1910 nM and the Activity [7] was “Dose-dependent effect”. The Activity [8] was “Dose-dependent effect”, the Activity [9] was 62.6% and the Activity [10] was “Dose-dependent effect”. For the same molecule, the Activity [11] was 9.9%, the Activity [12] was 27.5% and the Activity [13] was “Dose-dependent effect”. The Activity [14] was “Dose-dependent effect”, the Activity [15] was 3.8% and the Activity [16] was “Dose-dependent effect”. For the same molecule, the Activity [17] was “Dose-dependent effect”, the Activity [18] was 63.4% and the Activity [19] was “Dose-dependent effect”.
For COc1cc([C@@H]2c3cc4c(cc3C[C@@H](C)[C@@H]2C)OCO4)cc2c1OCO2, the IC50 [2] was 2060 nM.
Molecule C[C@H]1[C@H](C)C(=O)O[C@@H]1c1ccc2c(c1)OCO2 has an inhibition at 10 µM [1] of 15%.
Work on COc1cc([C@@H]2c3cc4c(cc3C[C@@H](C)[C@@H]2C(=O)O)OCO4)cc2c1OCO2 yielded an IC50 [2] of 1630 nM.
In the case of COc1cc([C@@H]2c3cc4c(cc3C[C@H]3COC(=O)[C@@H]32)OCO4)cc2c1OCO2 [AUSTROBAILIGNAN 1], the IC50 [2] is reported as 50 nM.

Reference: ChEMBL document CHEMBL3861956, “Lignans from the Australian Endemic Plant Austrobaileya scandens” (J Nat Prod, 2016)
